Test results reported in ChEMBL document CHEMBL4834399, “Pharmacokinetics of Eleven Kratom Alkaloids Following an Oral Dose of Either Traditional or Commercial Kratom Products in Rats” (J Nat Prod, 2021).

Columns and labels:
[1] = Stability of the compound in water-methanol mixture (1:1) assessed as drug recovery; format: physicochemical; settings: buffer
[2] = Stability of the compound in rat plasma assessed as drug recovery; format: ADME, cell-free
[3] = Dose normalized Cmax in rat plasma at 20 mg/kg, po administered as LKT formulation; format: ADME, organism-based; settings: in vivo
[4] = target: Cytochrome P450 2D6 (Homo sapiens, UniProt P10635); test: Inhibition of CYP2D6 in human liver microsomes assessed as inhibition of dextromethorphan O-demethylation using dextromethorphan as substrate preincubated for 5 mins followed by NADPH addition by UPLC-MS/MS analysis; format: ADME
[5] = Dose normalized AUC in rat plasma at 20 mg/kg, po administered as LKT formulation; format: ADME, organism-based; settings: in vivo
[6] = rat, in vivo, po, 9.6 mg/kg, 24 h
[7] = Tmax in Sprague-Dawley rat plasma at 9.6 mg/kg, po administered as OPMS liquid formulation measured for 24 hrs by UPLC-MS/MS analysis; format: ADME, organism-based
In short: (§1)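 Jugular-cannulated male SD rats (225 ± 25 g, n = 4) were fasted 12–16 h and given one oral gavage of LKT (366 mg/kg) or OPMS liquid (0.8 mL/kg) in water at 4 mL/kg, with dosing normalized to MTG human equivalent dose. Plasma was sampled from predose to 24 h and measured by UPLC–MS/MS (LLOQ 1 ng/mL). Cmax and Tmax were read from the observed data; Cmax/dose was also reported. Mean ± SEM.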

[8] = rat, in vivo, po, 5.73 mg/kg, 24 h
[9] = Cmax in Sprague-Dawley rat plasma at 5.73 mg/kg, po administered as LKT formulation measured for 24 hrs by UPLC-MS/MS analysis; format: ADME, organism-based; design: route oral, dose 5.73 mg/kg, time 24 hrs; in short: as §1
[10] = Dose normalized AUC(0 to 24 hrs) in Sprague-Dawley rat plasma at 5.73 mg/kg, po administered as LKT formulation measured for 24 hrs by UPLC-MS/MS analysis; format: ADME, organism-based; settings: in vivo
[11] = Dose normalized AUC(0 to 24 hrs) in Sprague-Dawley rat plasma at 9.6 mg/kg, po administered as OPMS liquid formulation measured for 24 hrs by UPLC-MS/MS analysis; format: ADME, organism-based; settings: in vivo
[12] = AUC(0 to 24 hrs) in Sprague-Dawley rat plasma at 5.73 mg/kg, po administered as LKT formulation measured for 24 hrs by UPLC-MS/MS analysis; format: ADME, organism-based; design: route oral, time 24 hrs, dose 5.73 mg/kg
[13] = AUC(0 to 24 hrs) in Sprague-Dawley rat plasma at 9.6 mg/kg, po administered as OPMS liquid formulation measured for 24 hrs by UPLC-MS/MS analysis; format: ADME, organism-based; design: route oral, time 24 hrs, dose 9.6 mg/kg
[14] = Dose normalized Cmax in Sprague-Dawley rat plasma at 9.6 mg/kg, po administered as OPMS liquid formulation measured for 24 hrs by UPLC-MS/MS analysis; format: ADME, organism-based; settings: in vivo; in short: as §1
[15] = Dose normalized Cmax in Sprague-Dawley rat plasma at 5.73 mg/kg, po administered as LKT formulation measured for 24 hrs by UPLC-MS/MS analysis; format: ADME, organism-based; settings: in vivo; in short: as §1
[16] = Cmax in Sprague-Dawley rat plasma at 9.6 mg/kg, po administered as OPMS liquid formulation measured for 24 hrs by UPLC-MS/MS analysis; format: ADME, organism-based; design: route oral, dose 9.6 mg/kg, time 24 hrs; in short: as §1
[17] = Tmax in Sprague-Dawley rat plasma at 5.73 mg/kg, po administered as LKT formulation measured for 24 hrs by UPLC-MS/MS analysis; format: ADME, organism-based; in short: as §1
[18] = Cmax in Sprague-Dawley rat plasma at 2.03 mg/kg, po administered as LKT formulation measured for 24 hrs by UPLC-MS/MS analysis; format: ADME, organism-based; design: route oral, dose 2.03 mg/kg, time 24 hrs; in short: as §1
[19] = Tmax in Sprague-Dawley rat plasma at 2.03 mg/kg, po administered as LKT formulation measured for 24 hrs by UPLC-MS/MS analysis; format: ADME, organism-based; in short: as §1
[20] = Dose normalized AUC(0 to 24 hrs) in Sprague-Dawley rat plasma at 2.24 mg/kg, po administered as OPMS liquid formulation measured for 24 hrs by UPLC-MS/MS analysis; format: ADME, organism-based; settings: in vivo
[21] = Tmax in Sprague-Dawley rat plasma at 2.24 mg/kg, po administered as OPMS liquid formulation measured for 24 hrs by UPLC-MS/MS analysis; format: ADME, organism-based; in short: as §1
[22] = Dose normalized AUC(0 to 24 hrs) in Sprague-Dawley rat plasma at 2.03 mg/kg, po administered as LKT formulation measured for 24 hrs by UPLC-MS/MS analysis; format: ADME, organism-based; settings: in vivo
[23] = AUC(0 to 24 hrs) in Sprague-Dawley rat plasma at 2.24 mg/kg, po administered as OPMS liquid formulation measured for 24 hrs by UPLC-MS/MS analysis; format: ADME, organism-based; design: route oral, time 24 hrs, dose 2.24 mg/kg
[24] = Dose normalized Cmax in Sprague-Dawley rat plasma at 2.24 mg/kg, po administered as OPMS liquid formulation measured for 24 hrs by UPLC-MS/MS analysis; format: ADME, organism-based; settings: in vivo; in short: as §1
[25] = AUC(0 to 24 hrs) in Sprague-Dawley rat plasma at 2.03 mg/kg, po administered as LKT formulation measured for 24 hrs by UPLC-MS/MS analysis; format: ADME, organism-based; design: route oral, time 24 hrs, dose 2.03 mg/kg
[26] = Dose normalized Cmax in Sprague-Dawley rat plasma at 2.03 mg/kg, po administered as LKT formulation measured for 24 hrs by UPLC-MS/MS analysis; format: ADME, organism-based; settings: in vivo; in short: as §1
[27] = Cmax in Sprague-Dawley rat plasma at 2.24 mg/kg, po administered as OPMS liquid formulation measured for 24 hrs by UPLC-MS/MS analysis; format: ADME, organism-based; design: route oral, dose 2.24 mg/kg, time 24 hrs; in short: as §1
[28] = Plasma concentration in Sprague-Dawley rat at 1.77 mg/kg, po administered as OPMS liquid formulation measured within 1 hrs by UPLC-MS/MS analysis; format: ADME, organism-based; in short: as §1
[29] = Tmax in Sprague-Dawley rat plasma at 1.77 mg/kg, po administered as OPMS liquid formulation measured for 24 hrs by UPLC-MS/MS analysis; format: ADME, organism-based; in short: as §1
[30] = Cmax in Sprague-Dawley rat plasma at 1.77 mg/kg, po administered as OPMS liquid formulation measured for 24 hrs by UPLC-MS/MS analysis; format: ADME, organism-based; design: route oral, time 24 hrs, dose 1.77 mg/kg; in short: as §1
[31] = Tmax in Sprague-Dawley rat plasma at 1.1 mg/kg, po administered as LKT formulation measured for 24 hrs by UPLC-MS/MS analysis; format: ADME, organism-based; in short: as §1
[32] = Cmax in Sprague-Dawley rat plasma at 1.1 mg/kg, po administered as LKT formulation measured for 24 hrs by UPLC-MS/MS analysis; format: ADME, organism-based; design: route oral, dose 1.1 mg/kg, time 24 hrs; in short: as §1
[33] = Plasma concentration in Sprague-Dawley rat at 1.1 mg/kg, po administered as LKT formulation measured within 1 hrs by UPLC-MS/MS analysis; format: ADME, organism-based; in short: as §1

Sequence of Cytochrome P450 2D6 (P10635 whole entry): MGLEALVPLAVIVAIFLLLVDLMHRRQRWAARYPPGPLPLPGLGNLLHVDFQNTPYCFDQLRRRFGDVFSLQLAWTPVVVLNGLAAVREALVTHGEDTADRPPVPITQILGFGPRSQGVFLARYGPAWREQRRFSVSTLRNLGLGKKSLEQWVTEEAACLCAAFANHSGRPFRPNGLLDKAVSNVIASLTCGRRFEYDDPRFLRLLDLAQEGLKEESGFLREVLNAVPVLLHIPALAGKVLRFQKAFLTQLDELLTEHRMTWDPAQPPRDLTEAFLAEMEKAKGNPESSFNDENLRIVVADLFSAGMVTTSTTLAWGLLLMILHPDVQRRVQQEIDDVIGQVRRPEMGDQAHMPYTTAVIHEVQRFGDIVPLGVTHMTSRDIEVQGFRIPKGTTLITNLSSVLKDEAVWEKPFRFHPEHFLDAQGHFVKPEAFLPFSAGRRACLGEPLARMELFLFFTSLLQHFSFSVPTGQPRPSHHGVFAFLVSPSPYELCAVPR

COC(=O)C1=CO[C@@H](C)[C@H]2CN3CC[C@]4(C(=O)Nc5ccccc54)[C@@H]3C[C@H]12
Drug recovery [1]: > 80% | Drug recovery [2]: > 90%

CC[C@@H]1CN2CCc3c([nH]c4cccc(OC)c34)[C@@H]2C[C@@H]1/C(=C\OC)C(=O)OC
Cmax/dose [3]: 46.5 ng/mL | Ki [4]: 1100 nM | AUC/dose [5]: 213.1 kg·ng·h/mL/mg | Drug metabolism [6]: 3.1% | Tmax [7]: 3.1 h | Drug metabolism [8]: 3.4% | Cmax [9]: 63.8 ng/mL | AUC/dose [10]: 83.7 kg·ng·h/mL/mg | Drug recovery [1]: > 80% | AUC/dose [11]: 136.1 kg·ng·h/mL/mg | AUC(0-t) at 24 h [12]: 480 ng·h/mL | AUC(0-t) at 24 h [13]: 1310 ng·h/mL | Cmax/dose [14]: 11.7 kg·ng/mL/mg | Cmax/dose [15]: 11.1 kg·ng/mL/mg | Cmax [16]: 112 ng/mL | Drug recovery [2]: > 90% | Tmax [17]: 1.3 h

CC[C@@H]1CN2CCc3c([nH]c4cccc(OC)c34)[C@H]2C[C@@H]1/C(=C\OC)C(=O)OC
Cmax [18]: 21.1 ng/mL | Tmax [19]: 1.8 h | AUC/dose [20]: 101.2 kg·ng·h/mL/mg | Tmax [21]: 3.2 h | AUC/dose [22]: 52.9 kg·ng·h/mL/mg | AUC(0-t) at 24 h [23]: 223 ng·h/mL | Cmax/dose [24]: 10.8 kg·ng/mL/mg | Drug recovery [1]: > 80% | AUC(0-t) at 24 h [25]: 107 ng·h/mL | Cmax/dose [26]: 10.4 kg·ng/mL/mg | Cmax [27]: 23.8 ng/mL | Drug recovery [2]: > 90%

C=C[C@H]1CN2CCc3c([nH]c4cccc(OC)c34)[C@@H]2C[C@@H]1/C(=C\OC)C(=O)OC
concentration at 1 h [28]: < 1 ng/mL | Tmax [29]: 5 min | Cmax [30]: 2 ng/mL | Tmax [31]: 0.167 h | Drug recovery [1]: > 80% | Cmax [32]: 5.3 ng/mL | concentration at 1 h [33]: < 1 ng/mL | Drug recovery [2]: > 90%

CC[C@@H]1CN2CC[C@@]3(C(=O)Nc4cccc(O)c43)[C@H]2C[C@@H]1/C(=C\OC)C(=O)OC
Drug recovery [1]: > 80% | Drug recovery [2]: > 90%
